Reference: ChEMBL document CHEMBL4033702, “Challenges in the development of an M4 PAM preclinical candidate: The discovery, SAR, and in vivo characterization of a series of 3-aminoazetidine-derived amides” (Bioorg Med Chem Lett, 2017)
Values after ≈ are worked out from the molar mass of the structure shown.

Columns and labels:
[1] = Aqueous solubility of the compound at pH 7.4; assay type: physicochemical; details: buffer
[2] = system: Canis familiaris; experiment: Oral bioavailability in Mongrel dog at 2 to 3 mg/kg; assay type: ADME, organism-based, Canis lupus familiaris; details: in vivo
Procedure, shortened: (§1)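 IV and PO pharmacokinetics in female mongrel dogs, n = 1–2. The oral dose was a 2–3 mg/kg solution. Vss and oral bioavailability were determined.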

[3] = system: Rattus norvegicus; experiment: Volume of distribution at steady state in iv or po dosed Sprague-Dawley rat; assay type: ADME, organism-based; details: in vivo
Procedure, shortened: (§2)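 IV and PO pharmacokinetics in male Sprague-Dawley rats, n = 1–3. The oral dose was a 2–3 mg/kg solution. Plasma clearance, Vss and oral bioavailability were determined.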

[4] = biological target: Sodium-dependent dopamine transporter (Homo sapiens, UniProt Q01959); experiment: Displacement of [3H]BTCP from human recombinant dopamine transporter expressed in CHO cells; assay type: cell-based
[5] = system: Brain; experiment: Drug level in Sprague-Dawley rat brain at 3 mg/kg, po; assay type: ADME, organism-based; details: in vivo, read-out: Drug uptake
[6] = system: Rattus norvegicus; experiment: Reversal of amphetamine-induced hyperlocomotion in Sprague-Dawley rat at 10 mg/kg, po pretreated 30 mins post habituation in the chamber followed by amphetamine injection after 30 mins measured after 60 mins; assay type: functional
Procedure, shortened: (§3)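 Male Sprague-Dawley rats, n = 6–24 per dose group, were habituated in the chamber for 30 min. The compound or vehicle (10% tween-80 in water, v/v) was then given orally. Amphetamine 0.75 mg/kg was injected subcutaneously 30 min later. Total ambulations over t = 60–120 min gave % reversal of AHL, reported as mean ± SEM.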

[7] = biological target: T1, Muscarinic acetylcholine receptor M4 (Homo sapiens, UniProt P08173); experiment: Positive allosteric modulation of human M4 receptor expressed in CHO cells co-expressing Gqi5 assessed as increase in acetylcholine-induced calcium mobilization
T1 sequence (P08173 whole entry): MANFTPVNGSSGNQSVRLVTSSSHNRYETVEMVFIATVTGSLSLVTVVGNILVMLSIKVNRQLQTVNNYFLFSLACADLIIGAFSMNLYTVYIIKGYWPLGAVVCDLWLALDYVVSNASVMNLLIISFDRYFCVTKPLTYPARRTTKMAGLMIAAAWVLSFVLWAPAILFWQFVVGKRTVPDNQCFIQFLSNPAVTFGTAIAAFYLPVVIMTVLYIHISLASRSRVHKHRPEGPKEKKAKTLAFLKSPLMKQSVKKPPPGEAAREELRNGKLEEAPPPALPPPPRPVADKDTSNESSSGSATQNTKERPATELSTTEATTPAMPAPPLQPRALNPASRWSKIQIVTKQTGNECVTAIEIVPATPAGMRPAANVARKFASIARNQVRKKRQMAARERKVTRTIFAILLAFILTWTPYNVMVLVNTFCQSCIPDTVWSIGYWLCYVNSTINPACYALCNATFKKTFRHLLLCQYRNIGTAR

[8] = system: Brain; experiment: Drug level in Sprague-Dawley rat brain at 0.03 mg/kg, po; assay type: ADME, organism-based; details: in vivo, read-out: Drug uptake
[9] = Clearance in iv or po dosed Sprague-Dawley rat; assay type: ADME, organism-based; details: in vivo; procedure, shortened: as §2
[10] = biological target: T2, Cytochrome P450 1A2 (Homo sapiens, UniProt P05177); experiment: Inhibition of CYP1A2 (unknown origin); assay type: ADME
T2 sequence (P05177 whole entry): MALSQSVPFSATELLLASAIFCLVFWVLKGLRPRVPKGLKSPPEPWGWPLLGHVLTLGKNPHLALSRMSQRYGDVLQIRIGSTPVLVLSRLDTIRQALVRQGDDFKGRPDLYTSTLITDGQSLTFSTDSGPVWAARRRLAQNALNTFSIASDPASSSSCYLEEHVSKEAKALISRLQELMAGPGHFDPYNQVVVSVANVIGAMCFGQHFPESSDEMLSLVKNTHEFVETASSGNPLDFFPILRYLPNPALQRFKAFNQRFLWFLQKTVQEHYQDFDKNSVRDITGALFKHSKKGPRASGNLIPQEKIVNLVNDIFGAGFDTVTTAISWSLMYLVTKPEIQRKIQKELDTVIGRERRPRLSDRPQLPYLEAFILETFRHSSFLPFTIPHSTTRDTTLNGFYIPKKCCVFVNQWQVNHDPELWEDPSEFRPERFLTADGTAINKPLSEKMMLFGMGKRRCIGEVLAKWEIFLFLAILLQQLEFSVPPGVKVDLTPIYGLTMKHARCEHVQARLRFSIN

[11] = system: Rattus norvegicus; experiment: Reversal of amphetamine-induced hyperlocomotion in Sprague-Dawley rat at 0.3 mg/kg, po pretreated 30 mins post habituation in the chamber followed by amphetamine injection after 30 mins measured after 60 mins; assay type: functional; procedure, shortened: as §3
[12] = biological target: T3, Cytochrome P450 2D6 (Homo sapiens, UniProt P10635); experiment: Time-dependent inhibition of CYP2D6 (unknown origin); assay type: ADME
[13] = biological target: T4, Cytochrome P450 2C19 (Homo sapiens, UniProt P33261); experiment: Inhibition of CYP2C19 (unknown origin); assay type: ADME
[14] = system: Brain; experiment: Drug level in Sprague-Dawley rat brain at 10 mg/kg, po; assay type: ADME, organism-based; details: in vivo, read-out: Drug uptake
[15] = system: Rattus norvegicus; experiment: Reversal of amphetamine-induced hyperlocomotion in po dosed Sprague-Dawley rat pretreated 30 mins post habituation in the chamber followed by amphetamine injection after 30 mins measured after 60 mins; assay type: functional; details: read-out: MED; procedure, shortened: as §3
[16] = biological target: T3, Cytochrome P450 2D6; experiment: Inhibition of CYP2D6 (unknown origin); assay type: ADME
[17] = biological target: T4, Cytochrome P450 2C19; experiment: Time-dependent inhibition of CYP2C19 (unknown origin); assay type: ADME
[18] = biological target: Cytochrome P450 2C9 (Homo sapiens, UniProt P11712); experiment: Time-dependent inhibition of CYP2C9 (unknown origin); assay type: ADME
[19] = system: Rattus norvegicus; experiment: Reversal of amphetamine-induced hyperlocomotion in Sprague-Dawley rat at 0.1 mg/kg, po pretreated 30 mins post habituation in the chamber followed by amphetamine injection after 30 mins measured after 60 mins; assay type: functional; procedure, shortened: as §3
[20] = system: Rattus norvegicus; experiment: Reversal of amphetamine-induced hyperlocomotion in Sprague-Dawley rat at 0.03 mg/kg, po pretreated 30 mins post habituation in the chamber followed by amphetamine injection after 30 mins measured after 60 mins; assay type: functional; procedure, shortened: as §3
[21] = system: Canis familiaris; experiment: Volume of distribution at steady state in iv or po dosed Mongrel dog; assay type: ADME, organism-based, Canis lupus familiaris; details: in vivo; procedure, shortened: as §1

T4 sequence (P33261 whole entry): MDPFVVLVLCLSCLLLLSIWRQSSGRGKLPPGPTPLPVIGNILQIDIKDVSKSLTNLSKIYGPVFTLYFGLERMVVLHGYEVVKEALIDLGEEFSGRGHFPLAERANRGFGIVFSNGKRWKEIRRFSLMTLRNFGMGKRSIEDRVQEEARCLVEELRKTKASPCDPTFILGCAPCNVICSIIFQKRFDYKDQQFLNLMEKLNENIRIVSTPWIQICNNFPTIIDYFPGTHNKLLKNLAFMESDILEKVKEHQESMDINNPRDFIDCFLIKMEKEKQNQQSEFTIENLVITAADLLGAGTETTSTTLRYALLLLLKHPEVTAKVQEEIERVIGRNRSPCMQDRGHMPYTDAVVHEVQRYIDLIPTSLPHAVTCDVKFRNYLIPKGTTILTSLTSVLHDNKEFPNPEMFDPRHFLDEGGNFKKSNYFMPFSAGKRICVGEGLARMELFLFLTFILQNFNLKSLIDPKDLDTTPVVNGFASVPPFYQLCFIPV
T3 sequence (P10635 whole entry): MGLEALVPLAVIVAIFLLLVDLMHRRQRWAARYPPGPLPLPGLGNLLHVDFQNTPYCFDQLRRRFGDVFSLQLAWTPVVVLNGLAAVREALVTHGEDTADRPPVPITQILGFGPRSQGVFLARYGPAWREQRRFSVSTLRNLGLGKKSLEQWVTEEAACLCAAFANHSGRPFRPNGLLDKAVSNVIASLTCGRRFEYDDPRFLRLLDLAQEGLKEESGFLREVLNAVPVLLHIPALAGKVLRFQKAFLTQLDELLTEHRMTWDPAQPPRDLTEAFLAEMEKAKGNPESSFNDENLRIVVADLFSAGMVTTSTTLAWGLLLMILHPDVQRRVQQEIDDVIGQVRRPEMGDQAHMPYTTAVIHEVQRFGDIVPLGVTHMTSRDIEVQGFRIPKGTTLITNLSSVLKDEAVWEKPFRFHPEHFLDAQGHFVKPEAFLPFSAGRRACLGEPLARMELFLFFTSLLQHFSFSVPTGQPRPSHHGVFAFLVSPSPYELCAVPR
Cytochrome P450 2C9, sequence (P11712 whole entry): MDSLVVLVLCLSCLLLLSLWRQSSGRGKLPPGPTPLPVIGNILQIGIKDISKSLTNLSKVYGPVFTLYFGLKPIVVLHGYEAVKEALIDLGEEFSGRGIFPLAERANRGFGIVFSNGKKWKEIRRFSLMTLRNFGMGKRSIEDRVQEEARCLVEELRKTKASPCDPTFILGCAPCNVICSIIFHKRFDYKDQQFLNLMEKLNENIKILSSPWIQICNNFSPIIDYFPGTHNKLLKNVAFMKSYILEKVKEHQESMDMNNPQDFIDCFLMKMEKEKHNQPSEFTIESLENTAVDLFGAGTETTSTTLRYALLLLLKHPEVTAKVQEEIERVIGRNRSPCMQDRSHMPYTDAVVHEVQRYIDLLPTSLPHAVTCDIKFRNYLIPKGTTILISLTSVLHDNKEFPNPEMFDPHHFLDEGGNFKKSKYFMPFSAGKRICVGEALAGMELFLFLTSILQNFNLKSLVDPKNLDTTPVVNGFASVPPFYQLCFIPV
Sodium-dependent dopamine transporter, sequence (Q01959 whole entry): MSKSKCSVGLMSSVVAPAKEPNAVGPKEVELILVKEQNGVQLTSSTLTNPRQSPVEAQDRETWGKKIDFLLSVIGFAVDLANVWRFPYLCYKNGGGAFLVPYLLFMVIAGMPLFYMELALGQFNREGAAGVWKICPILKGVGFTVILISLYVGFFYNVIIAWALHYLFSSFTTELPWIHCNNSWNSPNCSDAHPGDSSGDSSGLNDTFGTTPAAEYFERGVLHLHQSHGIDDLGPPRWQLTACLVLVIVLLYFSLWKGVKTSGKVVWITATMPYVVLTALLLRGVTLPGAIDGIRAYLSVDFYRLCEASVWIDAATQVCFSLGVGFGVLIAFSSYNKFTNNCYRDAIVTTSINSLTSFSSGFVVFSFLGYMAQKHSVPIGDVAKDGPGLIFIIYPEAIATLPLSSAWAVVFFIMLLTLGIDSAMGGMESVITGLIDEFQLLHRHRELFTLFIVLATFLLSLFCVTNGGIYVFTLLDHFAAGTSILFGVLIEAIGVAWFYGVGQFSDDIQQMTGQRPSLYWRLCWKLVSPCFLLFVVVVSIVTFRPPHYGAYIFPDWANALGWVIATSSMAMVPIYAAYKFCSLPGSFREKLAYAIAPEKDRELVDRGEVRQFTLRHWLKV

What does the source list for `Cc1nnc2sc(C(=O)NC3CN(c4cccc(F)c4F)C3)c(N)c2c1C`?
solubility [1]: 1.8 µM (≈ 0.701 µg/mL); F [2]: 20%; Vdss [3]: 0.67 L/kg; IC50 [4]: 0.45 µM; concentration [5]: 510 nM; Activity [6]: 64%; EC50 [7]: 0.019 µM; concentration [8]: 4.6 nM; clearance [9]: 16 mL/min/kg; IC50 [10]: 25 µM; Activity [11]: 43%; TDI [12]: Not Active; IC50 [13]: 6.3 µM; concentration [14]: 820 nM; minimal effective dose [15]: 0.3 mg/kg; IC50 [16]: 14 µM; TDI [17]: Not Active; TDI [18]: Not Active; Activity [19]: 24%; Activity [20]: 18%; Vdss [21]: 1.6 L/kg
